Data published in BindingDB's records for doi:10.1021/jm960868t (Organix, 1997).

Target: Sodium-dependent dopamine transporter (Macaca fascicularis, UniProt Q9GJT6)
Experiment: Inhibition of [3H]WIN-35428 binding to dopamine transporter using of Cynomolgus monkey caudate-putamen
How it was run: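 Caudate-putamen membranes (washed in 50 mM Tris-HCl pH 7.4, 3800g spins) incubated at 4 mg original wet tissue/mL with 0.3 nM [3H]WIN35,428 and 7–14 competitor concentrations in 50 mM Tris-HCl/100 mM NaCl pH 7.4, 2 h at 0–4 °C. Filtered on BSA-soaked GF/B filters, scintillation counting. Nonspecific binding defined with 30 μM (–)-cocaine. IC50 computed by EBDA; independent experiments in triplicate.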

Sequence of Sodium-dependent dopamine transporter (Q9GJT6 whole entry): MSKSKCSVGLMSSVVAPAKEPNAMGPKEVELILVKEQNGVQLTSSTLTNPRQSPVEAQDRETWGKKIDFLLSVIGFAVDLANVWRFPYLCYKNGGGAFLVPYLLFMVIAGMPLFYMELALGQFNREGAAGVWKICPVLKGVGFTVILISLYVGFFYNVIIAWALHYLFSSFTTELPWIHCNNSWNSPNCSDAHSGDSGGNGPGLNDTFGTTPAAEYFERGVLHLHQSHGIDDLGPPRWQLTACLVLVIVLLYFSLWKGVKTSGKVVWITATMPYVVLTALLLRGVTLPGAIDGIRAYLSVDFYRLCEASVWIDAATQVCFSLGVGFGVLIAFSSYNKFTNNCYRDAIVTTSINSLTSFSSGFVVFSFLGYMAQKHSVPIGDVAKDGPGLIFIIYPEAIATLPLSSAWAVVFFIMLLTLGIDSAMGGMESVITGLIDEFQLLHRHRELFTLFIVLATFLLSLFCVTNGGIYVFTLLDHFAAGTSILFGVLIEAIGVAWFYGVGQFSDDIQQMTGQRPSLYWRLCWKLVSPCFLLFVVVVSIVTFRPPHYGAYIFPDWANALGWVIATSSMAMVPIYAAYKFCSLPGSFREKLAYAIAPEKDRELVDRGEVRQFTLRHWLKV

Compound	IC50 [nM]
COC(=O)[C@@H]1C2CCC(C[C@@H]1OC(c1ccc(F)cc1)c1ccc(F)cc1)N2CCCN1CC[S][Re]2(=[O])[S]CC[N]2C(=O)C1 (some centres not stated)	343
COC(=O)C1C(c2ccc(Cl)c(Cl)c2)CC2CCC1N2CCC[N+]12CC[S][Re]13(=[O])[S]CC[N]3C(=O)C2 (stereo not drawn) [[N-[2-[(3'-N'-Propyl-3''beta-(3,4-dichlorophenyl)tropane-2''beta-carboxylic acid methyl ester)(2-mercaptoethyl)amino]acetyl]-2-aminoethanethiolato]rhenium(V) oxide]	37.2
